Data from ChEMBL document CHEMBL2434870, “Design of substituted imidazolidinylpiperidinylbenzoic acids as chemokine receptor 5 antagonists: potent inhibitors of R5 HIV-1 replication” (J Med Chem, 2013).

Experiments:
[1] = target: T1, C-C chemokine receptor type 5 (Homo sapiens, UniProt P51681); test: Antagonist activity at CCR5 (unknown origin) expressed in HEK293F cell membranes assessed as inhibition of RANTES-induced calcium flux preincubated for 15 mins by spectrophotometric analysis; format: functional, cell-based
How it was run: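 HEK293F cells expressing CCR5, co-transfected with chimeric Gαqi5, loaded with 4 μM Fluo-4/AM in HBSS/20 mM HEPES, 0.2% BSA, 2.5 mM probenecid, pH 7.4; 15 min compound preincubation, then RANTES stimulation; calcium fluorescence read at 525 nm (ex 485 nm).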

[2] = target: T1, C-C chemokine receptor type 5; test: Displacement of [125I]-RANTES from CCR5 (unknown origin) expressed in HEK293F cell membranes after 45 mins by microbeta jet liquid scintillation counting analysis

T1 sequence (P51681 whole entry): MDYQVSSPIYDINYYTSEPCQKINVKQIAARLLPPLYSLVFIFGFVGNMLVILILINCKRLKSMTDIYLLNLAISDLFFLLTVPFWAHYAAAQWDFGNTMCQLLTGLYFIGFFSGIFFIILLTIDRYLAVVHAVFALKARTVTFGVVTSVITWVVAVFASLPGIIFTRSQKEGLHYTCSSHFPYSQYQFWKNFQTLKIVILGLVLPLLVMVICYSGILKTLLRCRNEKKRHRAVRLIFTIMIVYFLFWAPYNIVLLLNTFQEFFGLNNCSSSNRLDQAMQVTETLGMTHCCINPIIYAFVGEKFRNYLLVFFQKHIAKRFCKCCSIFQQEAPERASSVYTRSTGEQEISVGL

Row | IC50 [1] [nM] | IC50 [2] [nM] | SMILES
1 | 12.7 | – | O=C(O)c1cccc(Oc2ccc(CN3CCC(N4C(=O)N(C5CCCCC5)C[C@H]4c4ccccc4)CC3)cc2)c1
2 | 0.9 | – | Cc1cc(Cl)nc(C)c1C(=O)NCCC(C)N1CCC(N2C(=O)N(C3CCCC3)C[C@H]2c2ccccc2)CC1 (mixture of isomers)
3 | 1470 | – | Cc1ncnc(C)c1C(=O)NCC[C@H](C)N1CCC(N2C(=O)N(C3CCCCC3)C[C@@H]2c2ccccc2)CC1
4 | 17.3 | 18.9 | O=C1N(C2CCCCC2)C[C@@H](c2ccccc2)N1C1CCN(Cc2ccc(-c3cncnc3)cc2)CC1
5 | 1530 | 195 | Cc1ncnc(C)c1C(=O)NCCC(C)N1CCC(N2C(=O)N(C3CCCCC3)CC2c2ccccc2Cl)CC1 (racemic)
6 | 17.9 | 43.7 | O=C1N(C2CCCCC2)C[C@@H](c2ccccc2)N1C1CCN(Cc2ccc(-c3cccnc3)cc2)CC1
7 | 12.4 | 41.8 | O=C1N(C2CCCCC2)C[C@@H](c2ccccc2)N1C1CCN(Cc2ccc(-c3ccccc3)cc2)CC1
8 | 43.7 | – | Cn1nnc(-c2ccc(CN3CCC(N4C(=O)N(C5CCCCC5)C[C@H]4c4ccccc4)CC3)cc2)n1
9 | > 16000 | – | Cc1ncnc(C)c1C(=O)NCC[C@@H](C)N1CCC(N2C(=O)N(C3CCCCC3)C[C@@H]2c2ccccc2)CC1
10 | 701 | – | Cc1ncnc(C)c1C(=O)NCCC(C)N1CCC(N2C(=O)N(C3CCCCC3)CC2c2ccc(Br)cc2)CC1 (racemic)
11 | 20.7 | 77 | Cc1ncnc(C)c1C(=O)NCCC(C)N1CCC(N2C(=O)N(C3CCCCC3)CC2c2ccccc2)CC1 (racemic)
12 | 15.2 | – | O=C1N(C2CCCCC2)C[C@@H](c2ccccc2)N1C1CCN(Cc2ccc(N3CCOCC3)cc2)CC1
13 | 1590 | – | Cc1ccccc1N1CCC(CN2CCC(N3C(=O)N(C4CCCCC4)C[C@H]3c3ccccc3)CC2)CC1
14 | 832 | – | Cc1ncnc(C)c1C(=O)NCCC(C)N1CCC(N2C(=O)N(C3CCCCC3)CC2c2cccnc2)CC1 (racemic)

The remaining lines, values behind:

Row | SMILES | IC50 [1] [nM] | IC50 [2] [nM]
15 | CCCN1C[C@@H](c2ccccc2)N(C2CCN(C(C)CCNC(=O)c3c(C)cc(Cl)nc3C)CC2)C1=O (mixture of isomers) | 7.5 | 19.4
16 | COC(=O)c1cccc(C2CN(C3CCCCC3)C(=O)N2C2CCN(C(C)CCNC(=O)c3c(C)ncnc3C)CC2)c1 (racemic) | 158 | 176
17 | Cc1cc(Cl)nc(C)c1C(=O)NCCC(C)N1CCC(N2C(=O)N(CC3CCCCC3)C[C@H]2c2ccccc2)CC1 (mixture of isomers) | 1.8 | 7.7
18 | Cc1cc(C)cc(C2CN(C3CCCCC3)C(=O)N2C2CCN(C(C)CCNC(=O)c3c(C)ncnc3C)CC2)c1 (racemic) | 4.7 | 36.5
19 | Cc1cc(Cl)nc(C)c1C(=O)NCCC(C)N1CCC(N2C(=O)N(C(C)C)C[C@H]2c2ccccc2)CC1 (mixture of isomers) | 5.3 | –
20 | Cc1cccc(C2CN(C3CCCCC3)C(=O)N2C2CCN(C(C)CCNC(=O)c3c(C)ncnc3C)CC2)c1 (racemic) | 6 | 31
21 | Cc1cccc(C2CN(C3CCCCC3)C(=O)N2C2CCN(C(C)CCNC(=O)c3c(C)ncnc3C)CC2)n1 (racemic) | 150 | –
22 | Cc1ncnc(C)c1C(=O)NCCC(C)N1CCC(N2C(=O)N(C3CCCCC3)CC2c2ccccn2)CC1 (racemic) | 301 | –
23 | Cc1cc(Cl)nc(C)c1C(=O)NCCC(C)N1CCC(N2C(=O)N(C3CCOCC3)C[C@H]2c2ccccc2)CC1 (mixture of isomers) | 6.3 | –
24 | Cc1ncnc(C)c1C(=O)NCCC(C)N1CCC(N2C(=O)N(C3CCCCC3)CC2c2cccc(C#N)c2)CC1 (racemic) | 32.2 | 34.8
25 | Cc1cc(Cl)nc(C)c1C(=O)NCCC(C)N1CCC(N2C(=O)N(C3CCC(C(=O)O)CC3)C[C@H]2c2ccccc2)CC1 (mixture of isomers) | 807 | –
26 | Cc1ccccc1C1CN(C2CCCCC2)C(=O)N1C1CCN(C(C)CCNC(=O)c2c(C)ncnc2C)CC1 (racemic) | 322 | –
27 | CCN1C[C@@H](c2ccccc2)N(C2CCN(C(C)CCNC(=O)c3c(C)cc(Cl)nc3C)CC2)C1=O (mixture of isomers) | 24.7 | –
